Results reported in ChEMBL document CHEMBL1122863, “Renin inhibitors. Syntheses of subnanomolar, competitive, transition-state analogue inhibitors containing a novel analogue of statine” (J Med Chem, 1985).
pIC50, pKi: −log10 of the molar value. Residues, ends and D or L forms follow the SMILES beside them.

How the values were obtained:
[1] = target: T1, Renin (Homo sapiens, UniProt P00797); test: Inhibition of human plasma renin; assay type: cell-free
T1 sequence (P00797 whole entry): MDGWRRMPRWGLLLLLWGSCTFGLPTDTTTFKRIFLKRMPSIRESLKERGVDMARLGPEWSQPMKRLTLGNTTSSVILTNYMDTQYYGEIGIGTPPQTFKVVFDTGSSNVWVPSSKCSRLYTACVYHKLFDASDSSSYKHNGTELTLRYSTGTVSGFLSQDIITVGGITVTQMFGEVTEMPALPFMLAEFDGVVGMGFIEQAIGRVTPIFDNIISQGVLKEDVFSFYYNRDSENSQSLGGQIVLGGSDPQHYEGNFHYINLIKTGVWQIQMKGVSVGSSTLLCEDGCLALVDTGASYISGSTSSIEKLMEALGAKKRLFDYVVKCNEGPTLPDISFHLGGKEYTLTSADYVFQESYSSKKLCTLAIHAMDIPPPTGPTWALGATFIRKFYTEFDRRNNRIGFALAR
Procedure, shortened: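 Renin in reconstituted lyophilized human plasma (high- or low-renin lots), acting on endogenous angiotensinogen. Angiotensin I was measured by radioimmunoassay at pH 7.4 phosphate, 37 °C, with 8-hydroxyquinoline or PMSF as angiotensinase inhibitor. Inhibitor stocks were 1.00×10⁻³ M in methanol or acetic acid. IC50 taken from several concentrations bracketing it.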

[2] = target: T1, Renin; test: Inhibition of human kidney renin
Procedure, shortened: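 Fluorometric assay with a synthetic tetradecapeptide substrate, pH 7.20 citrate/phosphate, 37 °C. Ki obtained by fitting to a competitive inhibition equation, sometimes from data pooled across two independent experiments. Reproducible within ±20%.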

[3] = target: Renin (Canis familiaris); test: Inhibition of Renin
[4] = target: T2, Rhizopuspepsin (Rhizopus microsporus var. chinensis, UniProt P06026); test: Inhibition of rhizopuspepsin
T2 sequence (P06026 whole entry): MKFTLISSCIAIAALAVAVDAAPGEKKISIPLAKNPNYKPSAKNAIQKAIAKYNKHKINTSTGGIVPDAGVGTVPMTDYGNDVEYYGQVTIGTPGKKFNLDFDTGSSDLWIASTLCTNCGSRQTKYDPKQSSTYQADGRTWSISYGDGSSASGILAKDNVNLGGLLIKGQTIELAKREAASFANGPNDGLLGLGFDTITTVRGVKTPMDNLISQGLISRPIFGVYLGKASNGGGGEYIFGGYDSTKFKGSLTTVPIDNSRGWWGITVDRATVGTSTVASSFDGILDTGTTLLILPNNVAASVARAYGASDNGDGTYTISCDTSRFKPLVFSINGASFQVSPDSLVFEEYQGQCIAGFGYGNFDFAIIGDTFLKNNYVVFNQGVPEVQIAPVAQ
Procedure, shortened: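 IC50 came from several inhibitor concentrations and was converted to Ki by the Cha equation, assuming competitive inhibition.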

[5] = target: Pepsin A (Sus scrofa, UniProt P00791); test: The compound was tested for inhibition of porcine pepsin.
Sequence of Pepsin A (P00791 whole entry): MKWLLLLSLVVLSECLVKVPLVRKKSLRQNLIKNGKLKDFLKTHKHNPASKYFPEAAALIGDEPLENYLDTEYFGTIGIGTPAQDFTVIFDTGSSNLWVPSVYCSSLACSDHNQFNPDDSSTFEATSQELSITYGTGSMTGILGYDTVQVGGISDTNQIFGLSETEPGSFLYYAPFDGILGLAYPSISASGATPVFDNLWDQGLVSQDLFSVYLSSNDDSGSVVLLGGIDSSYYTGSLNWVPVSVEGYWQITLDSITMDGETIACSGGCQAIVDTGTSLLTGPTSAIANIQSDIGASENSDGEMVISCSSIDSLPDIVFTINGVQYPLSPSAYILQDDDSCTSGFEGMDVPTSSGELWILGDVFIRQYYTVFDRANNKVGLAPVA

[6] = species on record: Mus musculus; test: The compound was tested for inhibition of mouse submaxillary renin.; assay type: functional
Procedure, shortened: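 Mouse submaxillary gland renin was run like the human kidney renin assay: synthetic tetradecapeptide substrate, fluorometric read-out, pH 7.20 citrate/phosphate, 37 °C. Ki came from a competitive inhibition fit.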

Question: How did the pIC50 [1] turn out when CC(C)C[C@H](NC(=O)C[C@H](O)[C@H](Cc1ccccc1)NC(=O)[C@H](Cc1c[nH]cn1)NC(=O)COc1ccccc1)C(=O)N[C@@H](Cc1ccccc1)C(N)=O was run?
Answer: The pIC50 was under 6.00.

Question: And the pKi [2]?
Answer: Its pKi is 6.24.

Question: What about the pIC50 [3] of the same compound?
Answer: The pIC50 was under 6.00.

Question: CC(C)C[C@H](NC(=O)C[C@H](O)[C@H](CC(C)C)NC(=O)[C@H](Cc1c[nH]cn1)NC(=O)COc1ccccc1)C(=O)N[C@@H](Cc1ccccc1)C(N)=O (HELM PEPTIDE1{[O=C(COc1ccccc1)[*:2]].H.[CC(C)C[C@H](N[*:1])[C@@H](O)CC(=O)[*:2]].L.F.[am]}$$$$V2.0) was tested. Which pKi [2] did it give?
Answer: The pKi was 5.39.

Question: With CC(C)C[C@H](NC(=O)C[C@H](O)[C@H](CC1CCCCC1)NC(=O)[C@H](Cc1c[nH]cn1)NC(=O)[C@H](Cc1ccccc1)NC(=O)OC(C)C)C(=O)N[C@@H](Cc1ccccc1)C(N)=O (HELM PEPTIDE1{[CC(C)OC(=O)[*:2]].F.H.[O=C(C[C@H](O)[C@H](CC1CCCCC1)N[*:1])[*:2]].L.F.[am]}$$$$V2.0) as the compound, how does the pIC50 [1] read?
Answer: Its pIC50 is 8.29.

Question: What about the pKi [2] of the same compound?
Answer: Its pKi is 8.96.

Question: And the pIC50 [3]?
Answer: Its pIC50 is 7.70.

Question: CC(C)CC(=O)N[C@@H](Cc1c[nH]cn1)C(=O)N1CCC[C@H]1C(=O)N[C@@H](Cc1ccccc1)C(=O)N[C@@H](Cc1c[nH]cn1)C(=O)N[C@@H](CC1CCCCC1)C(O)CC(=O)N[C@@H](CC(C)C)C(=O)N[C@@H](Cc1ccccc1)C(N)=O (some centres not stated) (HELM PEPTIDE1{[CC(C)CC(=O)[*:2]].H.P.F.H.[O=C(CC(O)[C@H](CC1CCCCC1)N[*:1])[*:2]].L.F.[am]}$$$$V2.0) was tested. Which pKi [4] did it give?
Answer: Its pKi is 6.64.

Question: What about the pKi [5] of the same compound?
Answer: Its pKi is 7.55.

Question: And the pKi [6]?
Answer: Its pKi is 8.68.

Question: Which results are given for CC(C)CC(=O)N[C@@H](Cc1c[nH]cn1)C(=O)N1CCC[C@H]1C(=O)N[C@@H](Cc1ccccc1)C(=O)N[C@@H](Cc1c[nH]cn1)C(=O)N[C@@H](CC(C)C)[C@@H](O)CC(=O)N[C@@H](CC(C)C)C(=O)N[C@@H](Cc1ccccc1)C(N)=O (HELM PEPTIDE1{[CC(C)CC(=O)[*:2]].H.P.F.H.[CC(C)C[C@H](N[*:1])[C@@H](O)CC(=O)[*:2]].L.F.[am]}$$$$V2.0)?
Answer: pKi [4]: 6.70; pKi [5]: 7.57; pKi [6]: 7.85

Question: What does the source list for CC(C)C[C@H](NC(=O)C[C@H](O)[C@H](CC1CCCCC1)NC(=O)[C@H](Cc1c[nH]cn1)NC(=O)COc1ccccc1)C(=O)N[C@@H](Cc1ccccc1)C(N)=O?
Answer: pIC50 [1]: 6.00; pKi [2]: 7.85; pIC50 [3]: < 6.00

Question: Which results are given for CC(C)C[C@H](NC(=O)C[C@H](O)[C@H](CC1CCCCC1)NC(=O)[C@H](Cc1c[nH]cn1)NC(=O)[C@H](Cc1ccccc1)NC(=O)OC(C)(C)C)C(=O)N[C@@H](Cc1ccccc1)C(N)=O (HELM PEPTIDE1{[CC(C)(C)OC(=O)[*:2]].F.H.[O=C(C[C@H](O)[C@H](CC1CCCCC1)N[*:1])[*:2]].L.F.[am]}$$$$V2.0)?
Answer: pIC50 [1]: 8.66; pKi [2]: 9.06; pIC50 [3]: 7.89

Question: CCOC(=O)N[C@@H](Cc1ccccc1)C(=O)N[C@@H](Cc1c[nH]cn1)C(=O)N[C@@H](CC1CCCCC1)[C@@H](O)CC(=O)N[C@@H](CC(C)C)C(=O)N[C@@H](Cc1ccccc1)C(N)=O (HELM PEPTIDE1{[CCOC(=O)[*:2]].F.H.[O=C(C[C@H](O)[C@H](CC1CCCCC1)N[*:1])[*:2]].L.F.[am]}$$$$V2.0) was tested. Which pIC50 [1] did it give?
Answer: Its pIC50 is 9.12.

Question: What about the pKi [2] of the same compound?
Answer: Its pKi is 9.28.

Question: And the pIC50 [3]?
Answer: Its pIC50 is 8.02.
